Measurements reported in publication PMC5331736 (Drug testing and analysis, 2014).

Columns and labels:
5-HT transporters (SERT) = 5-HT transporters (SERT) (Rattus norvegicus, UniProt P31652); assay: Release assay at SERT, [3H]5-HT preloaded rat brain synaptosomes; type: biochemical; details: for releasing efficacy at SERT (in words): rat brain tissue
Summary of the method: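 Synaptosomes came from male Sprague-Dawley rat (250–300 g) brains after CO2 euthanasia. They were preloaded to steady state (1 h) with 5 nM [3H]5-HT in Krebs-phosphate buffer containing 1 μM reserpine, plus unlabelled blockers for the other transporters. Preloaded synaptosomes were added to test compound dilutions, and release was stopped by vacuum filtration. Retained radioactivity was measured by scintillation counting. Dose-response; mean ± SD, N = 3–4, triplicate.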

[1] = biological target: dopamine transporters (DAT) (Rattus norvegicus, UniProt P23977); assay: Release assay at DAT, [3H]MPP+ preloaded rat brain synaptosomes; type: biochemical; details: (EC50 at DAT)^−1/(EC50 at SERT)^−1; higher value indicates greater DAT selectivity
Summary of the method: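 Male Sprague-Dawley rat (250–300 g) brain synaptosomes. DAT substrate was 9 nM [3H]MPP+ and SERT substrate 5 nM [3H]5-HT. Buffers held 1 μM reserpine, with unlabelled blockers of competing transporters. Synaptosomes were preloaded for 1 h in Krebs-phosphate buffer, then added to test compound. Filtration stopped release, and retained radioactivity was counted. The ratio comes from dose-response EC50s; N = 3–4, triplicate.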

[2] = cis to trans isomerization in solution; type: physicochemical; details: acetonitrile only
SERT = SERT (Rattus norvegicus, UniProt P31652); assay: Uptake blocking at SERT; type: biochemical; details: subsequent experiments, data not shown
Sequence of SERT (P31652 whole entry): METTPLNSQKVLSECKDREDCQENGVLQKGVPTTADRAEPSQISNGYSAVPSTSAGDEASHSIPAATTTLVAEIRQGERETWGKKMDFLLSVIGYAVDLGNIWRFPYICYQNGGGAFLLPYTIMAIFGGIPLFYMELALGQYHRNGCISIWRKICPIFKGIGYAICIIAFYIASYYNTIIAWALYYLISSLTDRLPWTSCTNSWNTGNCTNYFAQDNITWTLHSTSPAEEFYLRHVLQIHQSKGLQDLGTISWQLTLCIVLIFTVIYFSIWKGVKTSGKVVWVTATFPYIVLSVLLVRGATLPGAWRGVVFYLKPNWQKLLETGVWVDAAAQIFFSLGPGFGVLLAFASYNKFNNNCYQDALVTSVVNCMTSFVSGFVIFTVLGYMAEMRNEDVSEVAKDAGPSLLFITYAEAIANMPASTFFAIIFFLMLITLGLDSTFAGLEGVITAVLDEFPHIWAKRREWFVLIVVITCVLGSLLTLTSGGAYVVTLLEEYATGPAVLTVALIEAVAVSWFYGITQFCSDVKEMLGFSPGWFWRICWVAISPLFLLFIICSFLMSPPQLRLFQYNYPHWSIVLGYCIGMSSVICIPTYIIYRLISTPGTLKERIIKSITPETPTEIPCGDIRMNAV

Sequence of 5-HT transporters (SERT) (P31652 whole entry): as above
Sequence of dopamine transporters (DAT) (P23977 whole entry): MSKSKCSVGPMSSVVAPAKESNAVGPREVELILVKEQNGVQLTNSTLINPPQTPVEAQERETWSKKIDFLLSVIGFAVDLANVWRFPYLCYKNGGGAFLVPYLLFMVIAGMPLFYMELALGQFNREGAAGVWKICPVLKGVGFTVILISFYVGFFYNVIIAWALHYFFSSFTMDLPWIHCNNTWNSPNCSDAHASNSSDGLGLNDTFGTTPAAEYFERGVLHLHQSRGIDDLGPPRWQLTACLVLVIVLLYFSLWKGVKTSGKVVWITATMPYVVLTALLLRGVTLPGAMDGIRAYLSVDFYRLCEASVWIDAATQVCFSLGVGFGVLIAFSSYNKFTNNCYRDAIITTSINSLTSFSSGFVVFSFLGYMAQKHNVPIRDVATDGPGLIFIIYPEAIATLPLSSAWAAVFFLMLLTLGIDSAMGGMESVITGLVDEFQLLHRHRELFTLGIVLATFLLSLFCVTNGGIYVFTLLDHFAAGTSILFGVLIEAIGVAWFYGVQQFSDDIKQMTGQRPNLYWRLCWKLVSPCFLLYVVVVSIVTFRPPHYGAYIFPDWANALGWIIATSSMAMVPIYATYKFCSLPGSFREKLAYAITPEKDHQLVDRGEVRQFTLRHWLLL

SMILES	releasing efficacy at SERT (in words) (5-HT transporters (SERT))	DAT/SERT ratio [1]	cis to trans isomerization [2]	maximal release at SERT (5-HT transporters (SERT); efficacy, % of maximal release) [%]	uptake blocker efficacy at SERT (SERT)
C[C@@H]1N=C(N)O[C@@H]1c1ccc2c(c1)OCO2 (racemic) [Cis-MDMAR, (±)-cis-3′,4′-Methylenedioxy-4-methylaminorex]	fully efficacious releasing agents	4.3	Isomerization did not occur	–	–
C[C@@H]1N=C(N)O[C@H]1c1ccc2c(c1)OCO2 (racemic) [Trans-MDMAR, (±)-trans-3′,4′-Methylenedioxy-4-methylaminorex]	fully efficacious releasing agents	2.0	–	–	–
Cc1ccc([C@H]2OC(N)=N[C@H]2C)cc1 (relative stereo) [Cis-DMAR, cis-4,4′-dimethylaminorex]	fully efficacious releasing agents	1.6	–	–	–
Cc1ccc([C@@H]2OC(N)=N[C@H]2C)cc1 (relative stereo) [Trans-DMAR, trans-4,4′-dimethylaminorex]	partial releasing activity	2.5	–	75	fully efficacious as an uptake blocker
CNC(C)Cc1ccc2c(c1)OCO2 (single isomer, unassigned; (+)) [(+)-MDMA, (+)-3,4-methylenedioxymethamphetamine]	–	0.6	–	–	–
